Calls of active or inactive are those of the source. No cut-off for these calls is given here.
What was measured:
[1] = target: T1, Alpha-2A adrenergic receptor (Homo sapiens) (UniProt P08913); test: Agonist activity at human adrenoceptor alpha2A expressed in CHOK1 cells assessed as stimulation of agonist-induced [35S]GTPgammaS binding by scintillation counting assay relative to noradrenaline; format: functional, cell-based; settings: CHO-K1
T1 sequence (whole entry): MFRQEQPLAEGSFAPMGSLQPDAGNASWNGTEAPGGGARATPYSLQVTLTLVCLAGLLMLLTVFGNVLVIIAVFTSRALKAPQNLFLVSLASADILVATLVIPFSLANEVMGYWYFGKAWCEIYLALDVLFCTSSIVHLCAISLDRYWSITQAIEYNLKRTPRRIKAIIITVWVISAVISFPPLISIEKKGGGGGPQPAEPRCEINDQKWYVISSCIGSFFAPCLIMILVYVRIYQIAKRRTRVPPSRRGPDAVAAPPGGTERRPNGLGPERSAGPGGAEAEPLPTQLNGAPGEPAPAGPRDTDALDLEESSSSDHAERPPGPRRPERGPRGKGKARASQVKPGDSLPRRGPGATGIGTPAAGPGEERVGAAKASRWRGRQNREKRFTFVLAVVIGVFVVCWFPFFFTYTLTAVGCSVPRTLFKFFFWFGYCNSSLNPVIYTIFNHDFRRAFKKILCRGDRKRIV
Procedure, shortened: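 Membranes from CHO-K1 cells stably expressing human α2A-adrenoceptor; 5 µg protein incubated with serial dilutions of agonist and 0.1 nM [35S]GTPγS in Tris buffer pH 7.4 with 1 µM GDP, MgCl2, NaCl, 30 min at RT. Filtered and counted by scintillation. EC50 and intrinsic activity relative to noradrenaline; means from 3 independent experiments.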

Nischarin = Nischarin (Rattus norvegicus, UniProt Q4G017); test: Displacement of [3H]clonidine from imidazoline I1 receptor in Sprague-Dawley rat kidney membranes after 45 mins by scintillation counting; format: cell membranes, Membrane
Chain of Nischarin (Q4G017 whole entry): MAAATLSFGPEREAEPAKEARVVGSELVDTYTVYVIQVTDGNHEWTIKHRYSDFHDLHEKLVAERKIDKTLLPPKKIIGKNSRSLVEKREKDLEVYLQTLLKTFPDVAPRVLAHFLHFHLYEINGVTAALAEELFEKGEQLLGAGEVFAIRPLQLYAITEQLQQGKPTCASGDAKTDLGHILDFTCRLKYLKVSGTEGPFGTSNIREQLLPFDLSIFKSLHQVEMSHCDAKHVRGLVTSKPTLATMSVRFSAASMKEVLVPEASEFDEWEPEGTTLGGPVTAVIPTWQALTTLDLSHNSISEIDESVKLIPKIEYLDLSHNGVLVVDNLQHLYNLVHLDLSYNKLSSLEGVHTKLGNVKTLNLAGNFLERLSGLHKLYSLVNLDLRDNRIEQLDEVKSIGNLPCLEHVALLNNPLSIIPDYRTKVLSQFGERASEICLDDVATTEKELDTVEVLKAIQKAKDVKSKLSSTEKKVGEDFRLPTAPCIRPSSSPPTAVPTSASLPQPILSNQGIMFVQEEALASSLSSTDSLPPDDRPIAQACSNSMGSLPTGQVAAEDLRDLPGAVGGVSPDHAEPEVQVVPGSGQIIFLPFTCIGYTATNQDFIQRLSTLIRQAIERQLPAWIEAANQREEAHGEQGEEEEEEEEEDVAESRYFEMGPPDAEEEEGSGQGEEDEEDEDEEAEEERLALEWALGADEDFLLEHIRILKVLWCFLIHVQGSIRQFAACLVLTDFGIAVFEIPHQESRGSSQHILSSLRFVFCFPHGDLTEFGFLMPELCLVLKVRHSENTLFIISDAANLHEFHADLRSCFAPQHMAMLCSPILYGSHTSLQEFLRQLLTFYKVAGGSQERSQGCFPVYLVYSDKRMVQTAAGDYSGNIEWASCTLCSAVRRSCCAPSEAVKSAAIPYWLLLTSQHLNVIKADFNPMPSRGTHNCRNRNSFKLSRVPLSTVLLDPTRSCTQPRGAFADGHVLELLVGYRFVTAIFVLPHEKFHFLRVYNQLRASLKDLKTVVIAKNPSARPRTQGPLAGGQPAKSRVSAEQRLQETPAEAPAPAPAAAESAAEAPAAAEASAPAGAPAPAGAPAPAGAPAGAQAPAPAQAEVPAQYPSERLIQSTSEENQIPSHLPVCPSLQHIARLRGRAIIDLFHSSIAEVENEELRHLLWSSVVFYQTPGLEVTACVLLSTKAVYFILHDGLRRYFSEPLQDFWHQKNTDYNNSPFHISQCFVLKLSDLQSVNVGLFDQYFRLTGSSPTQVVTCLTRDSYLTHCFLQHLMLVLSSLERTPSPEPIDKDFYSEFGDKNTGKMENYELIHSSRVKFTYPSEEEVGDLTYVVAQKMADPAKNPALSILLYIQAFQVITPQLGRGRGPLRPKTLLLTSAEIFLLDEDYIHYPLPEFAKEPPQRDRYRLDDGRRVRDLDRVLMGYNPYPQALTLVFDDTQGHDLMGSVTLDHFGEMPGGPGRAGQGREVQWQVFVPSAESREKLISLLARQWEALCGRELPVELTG
Procedure, shortened: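 Crude P2 membranes from male Sprague–Dawley rat kidney, 0.2–0.5 mg protein. […] Specific binding defined by 10 µM rilmenidine. 11 concentrations from 0.01 to 100 µM, 50 mM Tris-HCl pH 7.4, 45 min at RT. Filtration and scintillation counting; IC50.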

[2] = target: T2, Adrenergic receptor alpha-2 (Rattus norvegicus, UniProt P22086+P19328+P22909); test: Displacement of […] from adrenoceptor alpha2 in Sprague-Dawley rat brain membranes after 45 mins by scintillation counting; format: cell membranes, Membrane
T2 sequence (P22086 whole entry): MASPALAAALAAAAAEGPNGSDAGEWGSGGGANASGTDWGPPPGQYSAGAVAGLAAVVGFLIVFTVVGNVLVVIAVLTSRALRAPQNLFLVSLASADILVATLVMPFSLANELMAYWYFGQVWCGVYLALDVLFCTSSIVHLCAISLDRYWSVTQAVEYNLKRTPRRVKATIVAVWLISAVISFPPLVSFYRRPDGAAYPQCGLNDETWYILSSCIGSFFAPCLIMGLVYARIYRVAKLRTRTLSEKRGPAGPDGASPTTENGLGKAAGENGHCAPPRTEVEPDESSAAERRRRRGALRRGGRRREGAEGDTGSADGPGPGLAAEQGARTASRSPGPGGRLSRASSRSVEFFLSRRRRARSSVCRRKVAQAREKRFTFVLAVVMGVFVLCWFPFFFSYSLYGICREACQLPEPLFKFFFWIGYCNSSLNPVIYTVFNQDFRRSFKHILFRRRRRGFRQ
T2 sequence (P19328 whole entry): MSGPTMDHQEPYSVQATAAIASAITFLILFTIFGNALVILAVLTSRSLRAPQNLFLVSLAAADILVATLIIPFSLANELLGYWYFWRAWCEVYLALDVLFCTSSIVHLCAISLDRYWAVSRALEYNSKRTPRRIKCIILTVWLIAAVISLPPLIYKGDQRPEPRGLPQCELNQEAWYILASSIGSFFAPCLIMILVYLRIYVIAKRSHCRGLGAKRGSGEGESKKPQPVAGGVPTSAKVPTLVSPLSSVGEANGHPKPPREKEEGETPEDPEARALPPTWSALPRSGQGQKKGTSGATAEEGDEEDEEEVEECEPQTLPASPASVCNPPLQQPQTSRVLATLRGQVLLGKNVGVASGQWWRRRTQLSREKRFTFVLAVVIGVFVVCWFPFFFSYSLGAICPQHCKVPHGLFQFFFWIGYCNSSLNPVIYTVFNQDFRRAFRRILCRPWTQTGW
T2 sequence (P22909 whole entry): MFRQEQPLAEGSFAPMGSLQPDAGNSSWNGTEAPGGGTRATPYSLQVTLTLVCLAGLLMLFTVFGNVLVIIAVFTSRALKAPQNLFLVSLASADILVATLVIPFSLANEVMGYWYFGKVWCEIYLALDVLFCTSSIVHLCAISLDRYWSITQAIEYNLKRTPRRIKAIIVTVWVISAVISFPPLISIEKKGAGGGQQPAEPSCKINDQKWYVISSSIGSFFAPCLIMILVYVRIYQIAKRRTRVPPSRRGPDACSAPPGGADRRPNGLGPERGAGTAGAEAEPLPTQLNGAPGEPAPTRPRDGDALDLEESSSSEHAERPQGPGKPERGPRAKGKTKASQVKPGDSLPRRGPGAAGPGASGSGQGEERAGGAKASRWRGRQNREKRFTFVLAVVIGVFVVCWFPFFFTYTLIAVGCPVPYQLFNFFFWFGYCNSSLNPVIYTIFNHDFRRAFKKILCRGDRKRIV
Procedure, shortened: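 Crude P2 membranes from male Sprague–Dawley rat brain (250–280 g), 0.2–0.3 mg protein. Radioligand 1 nM: [3H]2BFI for I2, [3H]prazosin for α1, [3H]RX821002 for α2. Non-specific binding defined by 10 µM BU224 (I2), 10 µM phenylephrine (α1) or 10 µM rauwolscine (α2). 11 concentrations from 0.01 nM to 100 µM, triplicate, 45 min at RT. Filtration and scintillation counting; Ki by Cheng–Prusoff.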

Rattus norvegicus [3] = test: Toxicity in Sprague-Dawley rat assessed as increase in body temperature at 10 to 2000 ug/kg, ip measured after 30 mins; format: organism-based; settings: in vivo, 0.5 h
Rattus norvegicus [4] = test: Anxiolytic activity in Sprague-Dawley rat assessed as loss of righting reflex at 100 ug/kg, ip measured after 30 mins; format: functional, organism-based
Procedure, shortened: (§1)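 Male Sprague–Dawley rats (250–270 g) were handled by the experimenter one day before testing. Compound was dissolved in sterile saline and given i.p. If no loss of righting reflex occurred after 5 min, the dose was repeated, up to 2000 µg/kg cumulative. Animals were watched for righting reflex, locomotion, motor coordination and behaviour. Righting reflex was scored at 30 min.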

Rattus norvegicus [5] = test: Antihypertensive activity in Wistar rat assessed as inhibition of methoxamine-induced change in blood pressure at 0.1 mg/kg, iv administered 10 mins after 10 ug/kg/min methoxamine challenge; format: functional, organism-based; set-up: dose 0.1 mg/kg
Procedure, shortened: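 Male Wistar rats (200–290 g) anaesthetized with i.p. thiopental 70 mg/kg, maintained by thiopental infusion, 36–37 °C. Carotid catheter for BP/HR, jugular line for infusion. Methoxamine i.v. infusion 10 or 20 µg/kg/min began 10 min before 0.1 mg/kg i.v. bolus. Readout is ΔMAP or ΔHR from time 0. Five to seven rats per group; repeated-measures ANOVA.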

Rattus norvegicus [6] = test: Toxicity in Sprague-Dawley rat assessed as reduced motor co-ordination at 10 to 2000 ug/kg, ip measured within 5 to 8 mins; format: organism-based; settings: in vivo; procedure, shortened: as §1

Row | SMILES | Emax [1] [%] | IC50 (Nischarin) [nM] | Ki [2] [nM] | Activity (Rattus norvegicus [3]) | Activity (Rattus norvegicus [4]) | Activity (Rattus norvegicus [5]) | Activity (Rattus norvegicus [6])
1 | Cl.c1ccc2c(c1)cnn2CC1=NCCN1 | 6.3 | 19400 | 18.5 |  |  |  | 
2 | Cc1cccc2cnn(CC3=NCCN3)c12.Cl | 6.3 | 96400 | 607 |  |  |  | 
3 | Cl.Clc1cccc2cnn(CC3=NCCN3)c12 | 7.4 | 856 | 6.4 | Toxic | inactive | inactive | Toxic

— ChEMBL document CHEMBL1926556, “Synthesis and biological activities of 2-[(heteroaryl)methyl]imidazolines” (Bioorg Med Chem, 2012)
